Source: PubChem
H69AR inhibit = proliferation blockers of H69AR lung cancer cells, primary screen, cell-based, human, 86K library. H69AR lung tumor viability, ATP luminescence, 72 h; stronger effect = lower value. viability, % at 10 µM. hit rate 6% among 85,000. AID 598, 2007;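 active means viability at or below 40%; inactive means viability above 40%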;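 further: multidrug resistant small cell line overexpressing MRP-1 efflux transporter; 100% = mean luminescence of untreated control wells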
HCT116 bCat-KO = primary screen for growth suppressors in beta-catenin knockout HCT116 cells (colon tumor, human); hit rate 1.5% among 140,000; HCT116 beta-catenin knockout viability, CellTiter-Glo, 60 h; stronger effect = lower value; viability, % at 10 µM;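 active means viability at or under a set limit, the compound median less 4 SD, cut at about 6% in these data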;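 further: 0% = Hyamine 1622 control at 20 µM and 100% = untreated cell control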
PTEN del growth = growth suppression of PTEN-null HCT116, primary screen, cell-based, CellTiter-Glo | HCT116 PTEN-null viability, 60 h; stronger effect = lower value | viability, % at 10 µM | hit rate 1.2% among 140,000 | AID 827, 2007;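 active means viability at or below a set limit, 4 SD under the median of all tested compounds, cut at about 3.7% in these data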;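 further: PTEN knockout HCT116 line with beta catenin targeted HCT116 as companion control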
HUVEC inhibit = inhibitors of HUVEC proliferation, primary screen, cell-based, 384-well | CellTiter-Glo luminescence, 72 h; stronger effect = lower value | viability, % at 10 µM (by protocol) | hit rate 1.1% among 86,000 | AID 648, 2007;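 active means viability at or below 30%; inactive means viability above 30%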;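 further: 100% = median luminescence of DMSO-only cell control wells on each plate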
Fibroblast inh = antiproliferative effect on LL 47 fibroblasts – human, LL 47 cells, CellTiter-Glo luminescence, primary screen; LL 47 human lung fibroblast viability, ATP luminescence; stronger effect = lower value; viability, % at 10 µM; hit rate 1.1% among 85,000; AID 719, 2007;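 active means viability at or below 50% in the single dose screen; inactive means viability above 50%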;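 further: compound exposure lasted 72 h before the ATP readout; 100% = median luminescence of untreated cell-only wells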
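Benchmarks: Cell-only wells, no compound | Test system: LL 47 human lung fibroblasts, passage 12 or lower | Input: 1,150 cells/well | Measured by: CellTiter-Glo luminescence measuring cellular ATP | Medium: IMEM, 15% FBS supplement | Schedule: Overnight attachment after seeding, then 72 h compound exposure at 37 °C | Doses: Compound addition at 0.1% DMSO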
Numbers without * were called inactive. Shown is part of a subset that was picked to be rich in hits.

`C=C(C)C1Cc2nc(N)nc(C)c2C1` (stereo not drawn) gave H69AR inhibit 89, HCT116 bCat-KO 92, PTEN del growth 96, HUVEC inhibit 93 and Fibroblast inh 98.
`CC1(C)Cc2nc3sc4c(SCC(=O)NCc5ccccc5)ncnc4c3cc2CO1` gave H69AR inhibit 0.7*, HCT116 bCat-KO 12, HUVEC inhibit 50 and Fibroblast inh 55.
`O=C(CCCn1c(=O)c2sccc2n(CC(=O)OCc2ccccc2)c1=O)NCc1ccco1` gave H69AR inhibit 92, HCT116 bCat-KO 89, PTEN del growth 88, HUVEC inhibit 87 and Fibroblast inh 96.
[O-][n+]1onc2c3cc(-c4ccccc4)nnc3ccc21 was read as H69AR inhibit 17*, HCT116 bCat-KO 13, PTEN del growth 12, HUVEC inhibit 91 and Fibroblast inh 86.
CSc1nsc(SC)c1NC(=O)OCC1CCCO1 (stereo not drawn) was read as HCT116 bCat-KO 91 and PTEN del growth 93.
Screening Cc1ccc(NC(=O)/C=C\C(=O)NCC(=O)O)cc1C returned HCT116 bCat-KO 92 and PTEN del growth 90.
For Cc1ccc(O)c(N=NC2=C(O)CC(C)(C)CC2=O)c1 the results were HCT116 bCat-KO 4.4* and PTEN del growth 5.
For COc1cccc(Oc2nnnn2-c2ccccc2)c1 the results were HCT116 bCat-KO 97, PTEN del growth 106, HUVEC inhibit 89 and Fibroblast inh 99.
COC(=O)c1sc(N2C(=O)c3oc4ccccc4c(=O)c3C2c2cccs2)nc1C (stereo not drawn) was read as HCT116 bCat-KO 65 and PTEN del growth 47.
For COc1cccc(-c2nnc3sc(C4CCCCC4)nn23)c1 the results were H69AR inhibit 55, HCT116 bCat-KO 18, PTEN del growth 18, HUVEC inhibit 68 and Fibroblast inh 86.
O=C(CSc1nnc(COc2ccc(Cl)cc2)o1)N1c2ccccc2CCc2ccccc21 was read as H69AR inhibit 9.1*, HCT116 bCat-KO 29, PTEN del growth 38, HUVEC inhibit 92 and Fibroblast inh 62.
For COC(=O)c1ccc(NC(CC(C)C)C(=O)OC)c([N+](=O)[O-])c1 (stereo not drawn) the results were HCT116 bCat-KO 97 and PTEN del growth 108.
Screening CCOc1ccc2nc(NCCCO)[nH]c2c1 returned H69AR inhibit 89, HCT116 bCat-KO 85, PTEN del growth 94, HUVEC inhibit 90 and Fibroblast inh 94.
`Cc1ccc(-c2nnc(SCC(=O)N/N=C/c3ccc(C)s3)n2-c2ccccc2)cc1` gave HCT116 bCat-KO 105 and PTEN del growth 106.
`CC1(C)CC(=O)c2cc(C(=O)NCc3ccco3)c(=O)n(-c3ccc(Cl)cc3)c2C1` gave H69AR inhibit 59, HCT116 bCat-KO 88, PTEN del growth 86, HUVEC inhibit 93 and Fibroblast inh 48*.
For CC(NC(=O)CN1CCc2ccccc21)c1ccccc1 (stereo not drawn) the results were HCT116 bCat-KO 76 and PTEN del growth 91.
Screening COc1ccc2cc3cc(C(=O)Nc4ccccc4N4CCN(C)CC4)oc3nc2c1 returned H69AR inhibit 29*, HCT116 bCat-KO 2.1*, PTEN del growth 1.5*, HUVEC inhibit 3.6* and Fibroblast inh 28*.
Screening Cc1cccc(NC(=O)c2oc3ccc(S(=O)(=O)N4CCOCC4)cc3c2C)c1C returned H69AR inhibit 35*, HCT116 bCat-KO 86, PTEN del growth 75, HUVEC inhibit 71 and Fibroblast inh 103.
`Cc1cccc(-c2nc(CN3CCCC(C(=O)NC4CCC(C)CC4)C3)c(C)o2)c1` (stereo not drawn) gave H69AR inhibit 65, HCT116 bCat-KO 20, PTEN del growth 23, HUVEC inhibit 12* and Fibroblast inh 99.
`Cn1cnnc1SCC(=O)c1cc2ccccc2oc1=O` gave H69AR inhibit 76, HCT116 bCat-KO 93, PTEN del growth 91, HUVEC inhibit 88 and Fibroblast inh 89.
`CC1=CC(C)(C)n2c(O)c(N=N)c3cc(C)cc1c32` gave HCT116 bCat-KO 71 and PTEN del growth 70.
For CC1=CC(C)(C)Nc2ccc(OC(=O)c3ccco3)cc21 the results were HCT116 bCat-KO 1.6* and PTEN del growth 1.3*.
`CCS(=O)(=O)Nc1ccc(C(=O)CC2(O)C(=O)Nc3ccccc32)cc1` (stereo not drawn) gave H69AR inhibit 81, HCT116 bCat-KO 99, PTEN del growth 99, HUVEC inhibit 101 and Fibroblast inh 100.
Screening CCOc1ccc(-c2nnn(CC(=O)Nc3cc(OC)cc(OC)c3)n2)cc1OCC returned H69AR inhibit 10*, HCT116 bCat-KO 54, PTEN del growth 63, HUVEC inhibit 55 and Fibroblast inh 95.
For O=C(c1ccccc1)c1nn(-c2ccccc2)c(=O)cc1C(F)(F)F the results were HCT116 bCat-KO 17 and PTEN del growth 14.
COc1ccccc1NC(=O)c1ccc(N)cc1 was read as H69AR inhibit 98, HCT116 bCat-KO 104, PTEN del growth 105, HUVEC inhibit 84 and Fibroblast inh 97.
Screening CCN(CC)S(=O)(=O)c1ccc(NC(=O)COC(=O)CCc2cc(OC)c(OC)c(OC)c2)cc1 returned HCT116 bCat-KO 90 and PTEN del growth 90.
CCC(C)[C@@H](NC(=O)OC(C)(C)C)c1nnc(S(=O)(=O)Cc2cccc(C)c2)o1 (stereo partly drawn) was read as H69AR inhibit 1.6*, HCT116 bCat-KO 21, PTEN del growth 54, HUVEC inhibit 76 and Fibroblast inh 6.2*.
Screening CCOC(=O)N1CCN(S(=O)(=O)c2ccc(C(=O)Nc3nc4ccc(F)cc4s3)cc2)CC1 returned H69AR inhibit 23*, HCT116 bCat-KO 38, PTEN del growth 69, HUVEC inhibit 47 and Fibroblast inh 29*.
O=C(CSc1nc(-c2ccco2)cc(C(F)(F)F)n1)Nc1ccc2c(c1)OCO2 was read as H69AR inhibit 24*, HCT116 bCat-KO 68, PTEN del growth 64, HUVEC inhibit 68 and Fibroblast inh 90.
Screening COc1ccc(N(C)S(=O)(=O)c2cccc3cccnc23)c(OC)c1 returned H69AR inhibit 17*, HCT116 bCat-KO 22, PTEN del growth 25, HUVEC inhibit 59 and Fibroblast inh 75.
`O=S1(=O)c2ccccc2N=NN1Cc1ccc(Cl)c(Cl)c1` gave H69AR inhibit 1.6*, HCT116 bCat-KO 84, PTEN del growth 86, HUVEC inhibit 31 and Fibroblast inh 8.7*.
Screening CCNC(=O)NC(=O)C(C)Sc1ccc2c(c1)OCCO2 (stereo not drawn) returned H69AR inhibit 97, HCT116 bCat-KO 97, PTEN del growth 86, HUVEC inhibit 88 and Fibroblast inh 98.
Screening CCc1nnc2n1N=C(c1ccc(-c3cc(Cl)ccc3Cl)o1)CS2 returned H69AR inhibit 8.5*, HCT116 bCat-KO 1.4*, PTEN del growth 1.7*, HUVEC inhibit 104 and Fibroblast inh 92.
Screening CN(C)S(=O)(=O)c1ccc(/C(O)=C2/C(=O)C(=O)N(CCN3CCCCC3)C2c2cccnc2)cc1 (stereo not drawn) returned H69AR inhibit 84, HUVEC inhibit 95 and Fibroblast inh 103.
`Cc1[nH]n(-c2ccccc2)c(=O)c1/C=N/O` gave HCT116 bCat-KO 106 and PTEN del growth 100.
